Compound activity as filed in PubChem.
In the library only some 2.4% were active in any assay of this set; here they are far more common.
UBC13 polyUb: blocks human UBC13 polyubiquitin chain formation. TR-FRET. P61088. inhibition, % at 20 µM. hit rate 0.47% among 330,000; in the data active means inhibition above about 45%, passing the limit was not always enough
Target sequence (P61088 whole entry, looked up): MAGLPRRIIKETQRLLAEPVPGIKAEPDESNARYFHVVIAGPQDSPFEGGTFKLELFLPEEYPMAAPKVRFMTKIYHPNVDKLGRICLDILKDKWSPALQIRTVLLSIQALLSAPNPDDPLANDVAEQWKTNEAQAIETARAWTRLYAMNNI
FID counter: counter-screen for HCV NS3 helicase inhibitors: DNA intercalator displacement; AID 1845; inhibition, % at 7.9 µM; DNA fluorescent intercalator displacement, fluorescence; hit rate 0.17% among 290,000; in the data active means inhibition above about 37%;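 further: higher means more ethidium bromide displaced from hairpin DNA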
ANO1 activ: mouse TMEM16A channel activation, primary screen. Q8BHY3. HEK293 TMEM16A/YFP-H148Q/I152L, iodide quench fluorescence; stronger effect = lower value. B-score at 10 µM. hit rate 0.3% among 340,000. AID 623877;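 active means fluorescence-ratio B-score plate-corrected deviation score at least 3 library SD below zero, with starting fluorescence score within 5 deviations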;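 further: channel opened by trigger with iodide after compound preincubation; score built on the fluorescence ratio of max minus min over baseline; more negative score means more quench and so TMEM16A activation or potentiation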
Apaf-1 inh: inhibitors of human Apaf-1 apoptosome | reconstituted apoptosome caspase-3 activity, DEVD-Rh110 fluorescence | O14727 | AID 489030 | inhibition, % at 20 µM | hit rate 0.71% among 330,000; active means inhibition of at least 40% at 20 µM
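Material: reconstituted apoptosome with Apaf-1, cytochrome c, caspase-9, procaspase-3, dATP. Technique: Rh110 fluorescence intensity. Buffer or medium: pH 7.5 Hepes buffer with CHAPS, BSA, DTT. Times: 30 min plus 50 min, RT.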
TMEM16A inh: inhibitors of mouse TMEM16A calcium-activated chloride channel; Q8BHY3; HEK293 TMEM16A/YFP iodide influx fluorescence, ionomycin; normalized B-score (activity score, 25-100; higher = stronger inhibition) at 10 µM; hit rate 1.2% among 310,000; AID 588511;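 active means ratio plate-corrected score three or more library SD toward inhibition, starting fluorescence score within five deviations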;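 further: score derived from kinetic fluorescence span divided by baseline fluorescence per well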
Apaf-1 inh conf2: confirmation of Apaf-1 inhibitors; shares compounds with Apaf-1 inh; reconstituted apoptosome, caspase-3 DEVD-Rh110 fluorescence; inhibition, % at 20 µM; hit rate 25% among 1,800; AID 504614;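 active means mean inhibition of at least 40% at 20 µM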
Rh110 interf inh: counter-screen for Apaf-1 inhibitors: fluorescence interference | shares compounds with Apaf-1 inh | Rh110 fluorescence interference, quenched caspase reaction | activation (fluorescence interference), % at 20 µM | 1,800 tested, under 10 active;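 active means signal rise of 40% or more at 20 µM, treated as a fluorescence artifact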
Fluor interf inh: Apaf-1 inhibitor counter-screen fluorescence artifact; shares compounds with Apaf-1 inh; fluorescence interference counterscreen, Apaf-1 assay format; IC50, µM; 460 tested, under 10 active; call rule not given here
Of the large screens only hits and unclear results are named; the others gave an inactive call (follow-up assays come after a bar, where shown).

COc1ccc(-c2cc(=O)[nH][nH]2)cc1OC	Apaf-1 inh 76.7 | Apaf-1 inh conf2 inactive | Rh110 interf inh inactive
CCCN1C2CCCC1CC(NC(=O)c1ccccc1OCC)C2 (stereo not drawn)	none
N/C(=N\O)c1ccc(Cl)cc1Cl	none
COc1cc(C(=O)NC(C)c2ccc(-n3ccnc3)cc2)cc(OC)c1C (stereo not drawn)	Apaf-1 inh 41 | Apaf-1 inh conf2 inactive | Rh110 interf inh inactive
CCc1nc(N)c(C#N)c(-c2ccc(O)c(OC)c2)c1C	none
Cc1ccc(-n2c(O)c(/C=N/Nc3ccc(S(=O)(=O)N4CCOCC4)cc3[N+](=O)[O-])c3ccccc3c2=O)c(C)c1	Apaf-1 inh 51, TMEM16A inh 100 | Apaf-1 inh conf2 inactive | Rh110 interf inh inactive
CCOC(=O)c1c(NC(=O)CSc2nnc(-c3ccccc3)o2)sc(C(C)=O)c1C	none
O=C(NC(=S)Nc1ccc(Cl)cn1)c1cc([N+](=O)[O-])ccc1N1CCOCC1	none
CC1=NN(c2ccccc2)C(=O)/C1=C\c1cc(C)n(-c2ccccc2)c1C	none
O=C(NNc1cc(N2CCOCC2)nc(N2CCOCC2)n1)c1ccc(Cl)cc1Cl	Apaf-1 inh 47.4 | Apaf-1 inh conf2 inactive | Rh110 interf inh inactive
CCCCN(CC)CCCNC(=O)c1cc2c(=O)[nH]c3ccccc3c2s1	none
Cn1c(=O)n(C)c2cc(/C=N/n3cnnc3)ccc21	none
Cc1cccc(NC(=O)CN2C(=O)S/C(=C\c3ccc(O)c([N+](=O)[O-])c3)C2=O)c1	none
Cc1ccc(Cn2c(C(C)Nc3nc(-c4ccc(F)cc4)cs3)nc3cc(C(=O)NCCCO)ccc32)cc1 (stereo not drawn)	none (no result: FID counter)
O=C1NC(=O)/C(=C\c2ccccc2OCc2ccccc2)S1	none
COc1ccc(C(CNC(=O)c2cccc(NS(=O)(=O)c3ccc(C)c(F)c3)c2)N(C)C)cc1 (stereo not drawn)	Apaf-1 inh 52 (no result: FID counter) | Apaf-1 inh conf2 inactive | Rh110 interf inh inactive
O=C1/C(=N\S(=O)(=O)c2cccs2)C([n+]2ccc(CCCc3ccccc3)cc2)=C([O-])c2ccccc21	Apaf-1 inh 45.6 | Apaf-1 inh conf2 inactive | Rh110 interf inh inactive
C[C@H](NC(=O)c1ccc(C(C)(C)C)cc1)C(=O)N1CCN(C/C=C/c2ccccc2)CC1	Apaf-1 inh 42.7 (no result: FID counter, TMEM16A inh) | Apaf-1 inh conf2 inactive | Rh110 interf inh inactive
N#Cc1c(N(CCO)CCO)nc(N)c2c(N)nc3c(c12)CC(=O)N3Cc1cccs1	Apaf-1 inh 73 | Apaf-1 inh conf2 42 | Rh110 interf inh inactive | Fluor interf inh inactive
COc1cccc(N2CC(NS(=O)(=O)c3cccnc3)CC2=O)c1 (stereo not drawn)	none (no result: FID counter)
N#Cc1cccc(NC(=O)CCc2ccc(S(=O)(=O)N3CCOCC3)cc2)c1	none (no result: FID counter, TMEM16A inh)
CSc1ccc(/C=N/NC(=O)CNc2cccc3ccccc23)cc1	Apaf-1 inh 86 | Apaf-1 inh conf2 inactive | Rh110 interf inh inactive
O=C1c2ccccc2C(=O)N1OCc1ccc(Cl)cc1	none
O=C1c2ccccc2[C@@H]2C[C@@H](O)[C@H](Nc3cccc4ccccc34)CCN12	Apaf-1 inh 53.3 (no result: UBC13 polyUb, FID counter, ANO1 activ, TMEM16A inh) | Apaf-1 inh conf2 inactive | Rh110 interf inh inactive
Cc1ccc(NC(=O)Cc2ccccc2Cl)cc1S(=O)(=O)N(C)C	none
O=C1Cc2ccccc2C(=O)N1OCc1ccc(Cl)cc1	Apaf-1 inh 95.3 | Apaf-1 inh conf2 inactive | Rh110 interf inh inactive
CC1=NN(c2ccc(N)cc2)C(=O)C1	Apaf-1 inh 53.4 | Apaf-1 inh conf2 inactive | Rh110 interf inh inactive
Cn1c(Cn2c(=O)sc3ccccc32)nnc1SCC(=O)N1CCCC1	none
CC1=NN(c2ccc(C)c(C)c2)C(=O)/C1=C/c1ccc2c(c1)n(C)c(=O)n2C	Apaf-1 inh 93.7 | Apaf-1 inh conf2 inactive | Rh110 interf inh inactive
O=C(COC(=O)c1ccc([N+](=O)[O-])cc1)Nc1ccccc1C(=O)NC1CC1	none (no result: FID counter, TMEM16A inh)
C#CCOCCOCCOCCNc1nc(N2CCN(C(=O)[C@H]([C@@H](C)CC)n3cc(CCCCN)nn3)CC2)nc(N2CCN(C(=O)[C@H](CCCCN)n3cc(CCC(=O)O)nn3)CC2)n1	none (no result: FID counter)
O=[N+]([O-])c1ccc(N2CCN(c3ccccc3O)CC2)c(Cl)c1	none
Cc1nn(-c2ccccc2)c2c1C(c1ccccc1)C(C#N)=C(N)O2 (stereo not drawn)	Apaf-1 inh 96.5 | Apaf-1 inh conf2 inactive | Rh110 interf inh inactive
Cc1cccc(N=Cc2cc3c(cc2[N+](=O)[O-])OCO3)c1	none
CCN(CC)CCN(C(=O)c1ccc2c(c1)CCCC2)c1nc2ccc(OC)cc2s1	Apaf-1 inh 61.2 | Apaf-1 inh conf2 inactive | Rh110 interf inh inactive
CC1=NN(c2ccccc2)C(=O)/C1=C\N(O)c1ccccc1	Apaf-1 inh 70.5 | Apaf-1 inh conf2 inactive | Rh110 interf inh inactive
CN1N=C(C(C)(C)C)CC1=O	Apaf-1 inh 41 | Apaf-1 inh conf2 inactive | Rh110 interf inh inactive
CC(C)c1ccc(-n2ccnc2SCC(=O)O)cc1	none
COc1cc(NC2CCCCC2O)c2nc(-c3ccc(Cl)cc3)ccc2c1 (stereo not drawn)	Apaf-1 inh 55 | Apaf-1 inh conf2 inactive | Rh110 interf inh inactive
CCOC(=O)CCc1c(C(=O)OCC)[nH]c(CC)c1C(=O)OCc1ccccc1	none
O=C(O)c1ccc(/C=N\Nc2ccc(S(=O)(=O)N3CCOCC3)cc2[N+](=O)[O-])cc1	none
O=C1CC(c2ccc(F)cc2)CC(O)=C1C1NCCc2ccccc21 (stereo not drawn)	none
Cc1ccc(-c2noc(CN(C(=O)c3cccc(Br)c3)C(C)C)n2)cc1	none
O=C(Nc1cc(Cl)cc(Cl)c1)N1CCCC1	none
CCOc1ccc2[nH]c(C)cc(=O)c2c1	none
O=c1cc(-c2ccc(F)cc2)[nH][nH]1	Apaf-1 inh 50.3 | Apaf-1 inh conf2 inactive | Rh110 interf inh inactive
Cc1cccc(OCC(O)Cn2c(=N)n(Cc3ccccc3)c3ccccc32)c1 (stereo not drawn)	Apaf-1 inh 57.8 | Apaf-1 inh conf2 inactive | Rh110 interf inh inactive
